Four molecules from ChEMBL document CHEMBL4765376, “Discovery of an Orally Available Diazabicyclooctane Inhibitor (ETX0282) of Class A, C, and D Serine β-Lactamases” (J Med Chem, 2020) can be followed below.

Values after ≈ are worked out from the molar mass of the structure shown. Active and inactive are the calls of the source. No cut-off for these calls is given here.

Data set [1] in a line: Stability of compound in phosphate buffer assessed as half-life at pH 7.4. The class given is physicochemical. An outline of the steps: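 Compound at 10 μM in potassium phosphate buffer pH 7.4 at 37 °C without S9. Sampled at 0 to 60 min and measured by LC/MS/MS. Half-life from the first-order log-linear depletion slope.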
Data set [2] can be described thus: Metabolic stability in rat intestinal S9 fraction assessed as half-life at 10 uM up to 60 mins by LC/MS/MS analysis. The class given is ADME, subcellular, Intestine. An outline of the steps: (§1)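 S9 fraction at 0.8 mg/mL protein in 100 mM potassium phosphate pH 7.4, preincubated 5 min at 37 °C, then compound added at 10 μM final. Aliquots taken at 0, 2, 5, 10, 20, 40 and 60 min, quenched in acetonitrile with internal standard, and prodrug measured by LC/MS/MS. First-order half-life taken from the log-linear depletion slope.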

Data set [3] is described as follows: Metabolic stability in rat liver S9 fraction assessed as half-life at 10 uM up to 60 mins by LC/MS/MS analysis. Type of data set: ADME, subcellular. An outline of the steps:
as §1

A short description of data set [4]: Metabolic stability in human intestinal S9 fraction assessed as half-life at 10 uM up to 60 mins by LC/MS/MS analysis. Type of data set: ADME, subcellular, Intestine. An outline of the steps: as §1
A short description of data set [5]: Metabolic stability in human liver S9 fraction assessed as half-life at 10 uM up to 60 mins by LC/MS/MS analysis. The class given is ADME, subcellular. An outline of the steps:
as §1

A short description of data set [6]: Oral bioavailability in Sprague-Dawley rat at 10 mg/kg by LC/MS/MS analysis. The conditions noted are these: in vivo. The class given is ADME, organism-based. An outline of the steps: (§2)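 Jugular vein-cannulated male Sprague Dawley rats (180–200 g, n = 3/route). Intravenous arm: active acid at 10 mg/kg in 0.9% saline, plasma sampled 0.08–8 h. Oral arm: prodrug at a dose equivalent to 10 mg/kg acid in 25:75 PEG 400/WFI, plasma sampled 0.25–24 h. Levels by LC/MS/MS; F = (AUCpo/AUCiv) × 100.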

The test system of data set [7] is Escherichia coli. Kind of data set: Antibacterial activity against Escherichia coli ARC3627 assessed as reduction in bacterial growth by CLSI based broth dilution method. Type of data set: functional. The gist of the method:
(§3)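 Broth microdilution in CAMHB following CLSI.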

The subject of data set [8] is Klebsiella pneumoniae. Kind of data set: Antibacterial activity against Klebsiella pneumoniae ARC561 assessed as reduction in bacterial growth by CLSI based broth dilution method. Type of data set: functional. The gist of the method: as §3
On the technique in general: Dilution methods test growth across graded concentrations, often in twofold steps.

Data set [9] has as its system Klebsiella pneumoniae. Nature of the data set: Antibacterial activity against Klebsiella pneumoniae ARC 6082 drug resistant clinical isolates assessed as reduction in bacterial growth by CLSI based broth dilution method. The class given is functional. The gist of the method:
(§4)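 Broth microdilution per CLSI in cation-adjusted Mueller–Hinton broth against drug-resistant clinical isolates; MIC read as the lowest concentration preventing bacterial growth.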

Data set [10] relates to Klebsiella pneumoniae. Nature of the data set: Antibacterial activity against Klebsiella pneumoniae ARC 6088 carbapenem-resistant clinical isolates assessed as reduction in bacterial growth by CLSI based broth dilution method. The class given is functional. The gist of the method: as §4
In data set [11] the test system is Klebsiella pneumoniae. Nature of the data set: Antibacterial activity against Klebsiella pneumoniae ARC 6098 drug resistant clinical isolates assessed as reduction in bacterial growth by CLSI based broth dilution method. Type of data set: functional. An outline of the steps:
as §4

Data set [12] relates to Klebsiella pneumoniae. Nature of the data set: Antibacterial activity against Klebsiella pneumoniae ARC 6107 carbapenem resistant clinical isolates assessed as reduction in bacterial growth by CLSI based broth dilution method. Type of data set: functional. The gist of the method:
as §4

A further data set concerns Klebsiella oxytoca. Kind of data set: Antibacterial activity against Klebsiella oxytoca ARC 5389 carbapenem resistant clinical isolates assessed as reduction in bacterial growth by CLSI based broth dilution method. Type of data set: functional. The gist of the method: as §4
The test system of another data set is Citrobacter freundii. Kind of data set: Antibacterial activity against Citrobacter freundii ARC 3518 carbapenem resistant clinical isolates assessed as reduction in bacterial growth by CLSI based broth dilution method. The class given is functional. An outline of the steps:
as §4

Data set [13] deals with Enterobacter cloacae. Nature of the data set: Antibacterial activity against Enterobacter cloacae ARC 6049 drug resistant clinical isolates assessed as reduction in bacterial growth by CLSI based broth dilution method. The class given is functional. An outline of the steps:
as §4

In data set [14] the test system is Enterobacter cloacae. Kind of data set: Antibacterial activity against Enterobacter cloacae ARC 6055 drug resistant clinical isolates assessed as reduction in bacterial growth by CLSI based broth dilution method. Type of data set: functional. An outline of the steps: as §4
Data set [15] has as its system Escherichia coli. Nature of the data set: In vivo antibacterial activity against multidrug-resistant Escherichia coli ARC 2687 infected in CD-1 mouse model of neutropenic thigh infection assessed as colony forming unit at 50 mg/kg, po administered at 6 hrs interval. Type of data set: functional, organism-based. The gist of the method: (§5)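 Female CD-1 mice (20–22 g, 3/arm) made neutropenic with ip cyclophosphamide, 150 mg/kg on day −4 and 100 mg/kg on day −1. Each thigh received an im inoculum of 5.5 × 10^6–1.6 × 10^7 CFU from saline suspension (OD625 0.1, diluted). Dosing began 2 h post-infection, q6h. Oral agents were given in 0.5% HPMC/0.1% Tween 80; meropenem was given sc in water. Thighs were taken at 24 h, homogenized and plated on TSA (35 °C overnight) for CFU counts.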

Data set [16] concerns Escherichia coli. Nature of the data set: In vivo antibacterial activity against multidrug-resistant Escherichia coli ARC 2687 infected in CD-1 mouse model of neutropenic thigh infection assessed as colony forming unit at 600 mg/kg, sc administered at 6 hrs interval relative to pretreatment. The class given is functional. An outline of the steps:
as §5

Data set [17] can be described thus: Toxicity in rat assessed as adverse effect at 400 to 500 mg/kg, po measured for 14 days. The class given is organism-based. To be noted: in vivo, 336 h, dose 400-500 mg/kg, time 14 day. The gist of the method: (§6)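 Fourteen-day GLP toxicology study with daily oral administration; NOAEL determined.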
Data set [18] is described as follows: Cmax in Sprague-Dawley rat at 11.6 mg/kg, po by LC/MS/MS analysis. To be noted: in vivo. Type of data set: ADME, organism-based. Set-up: route oral, dose 11.6 mg/kg.
A short description of data set [19]: AUC in Sprague-Dawley rat at 11.6 mg/kg, po by LC/MS/MS analysis. Set-up: dose 11.6 mg/kg. The conditions noted are these: in vivo. Type of data set: ADME, organism-based.
A short description of data set [20]: Half-life in Sprague-Dawley rat at 11.6 mg/kg, po by LC/MS/MS analysis. Type of data set: ADME, organism-based. The conditions noted are these: in vivo.
Data set [21] in a line: Oral bioavailability in Sprague-Dawley rat at 11.6 mg/kg by LC/MS/MS analysis. To be noted: in vivo. The class given is ADME, organism-based. An outline of the steps: as §2
Data set [22] can be described thus: Drug metabolism assessed as diamine metabolite formation.
The test system of data set [23] is Escherichia coli. Nature of the data set: Synergistic antibacterial activity against multidrug-resistant Escherichia coli ARC 2687 infected in CD-1 mouse model of neutropenic thigh infection assessed as reduction in colony forming unit in presence of cefpodoxime at 10 to 100 mg/kg, po administered every 6 hrs interval. Type of data set: functional, organism-based. The conditions noted are these: dose 10-100 mg/kg. An outline of the steps: as §5

In data set [24] the test system is Escherichia coli. Nature of the data set: Synergistic antibacterial activity against multidrug-resistant Escherichia coli ARC 2687 infected in CD-1 mouse model of neutropenic thigh infection assessed as reduction in colony forming unit in presence of cefpodoxime at 50 to 100 mg/kg, po administered every 6 hrs interval. Type of data set: functional. To be noted: dose 50-100 mg/kg. The gist of the method:
as §5

A short description of data set [25]: Toxicity in dog assessed as adverse effect at 400 to 500 mg/kg, po measured for 14 days. Type of data set: organism-based, Canis lupus familiaris. The conditions noted are these: in vivo, 336 h, dose 400-500 mg/kg, time 14 day. The gist of the method:
as §6

With `CCOC(=O)[C@H](F)ON1C(=O)N2C[C@H]1C=C(C)[C@H]2C(=O)NCCS(N)(=O)=O`, in [1], the half-life is 26 min. Further, the half-life at 10 µM in data set [2] worked out at 20 min; in data set [3], 10 min; in data set [4], 22 min; in data set [5], 9.9 min. The bioavailability in data set [6] turned out to be 4%.

As to `COCC1=C(C(=O)O)N2C(=O)[C@@H](NC(=O)/C(=N\OC)c3csc(N)n3)[C@H]2SC1` [CEFPODOXIME], the MIC in the data set on Escherichia coli [7] was above 64 µg/mL; in the data set with Klebsiella pneumoniae [8], 32 µg/mL (≈ 74.9 µM); in the data set on Klebsiella pneumoniae [9], above 64 µg/mL; in the data set with Klebsiella pneumoniae [10], above 64 µg/mL; with Klebsiella pneumoniae [11], above 64 µg/mL; with Klebsiella pneumoniae [12], above 64 µg/mL. Besides, the MIC in the data set on Klebsiella oxytoca, in the data set with Citrobacter freundii, with Enterobacter cloacae [13] and in the data set with Enterobacter cloacae [14] was above 64 µg/mL each time. The outcome in the data set with Escherichia coli [15] was inactive.

In the case of `C[C@@H](O)[C@H]1C(=O)N2C(C(=O)O)=C(S[C@@H]3CN[C@H](C(=O)N(C)C)C3)[C@H](C)[C@H]12` [MEROPENEM], in the data set with Escherichia coli [16], the Activity is recorded as -1.46 log10CFU/g.

Take `CC1=C[C@@H](C(N)=O)N2C[C@@H]1N(O[C@H](F)C(=O)OC(C)C)C2=O`: the figures for the Activity entry (in data set [17]; in the data set with Escherichia coli [24]; in data set [25]) were “Non-Toxic”, 1.11 log10CFU/g and “Non-Toxic”, respectively. In addition, the bioavailability in data set [6] and in data set [21] was 98% throughout. The highest concentration (Cmax) in [18] is 5800 ng/mL. The AUC in [19] turned out to be 7040 ng·h/mL. Besides, in [20], the half-life is 66 min. The Drug metabolism entry in data set [22] is “Metabolite detected”. Besides, in the data set with Escherichia coli [23], the result was Active.

Broadly, the half-life is the time in which the quantity being followed falls by half. As a reminder, the bioavailability is the share of a dose that reaches the circulation, judged against a reference dose that is usually intravenous. Lower therefore signals little systemic uptake. The term MIC denotes the least concentration at which growth counts as inhibited. For orientation: Cmax means the maximum level reached in the sampled fluid or tissue. One may read the AUC as concentration integrated over time.
